According to paper PMC10392308 (Journal of Enzyme Inhibition and Medicinal Chemistry, 2023):
Values after ≈ are worked out from the molar mass of the structure shown. Blank lines part the entries; values can stand above or below the compound they belong to.

Key:
HCT116 cancer cells = assay: In vivo anticancer effect in nude mice inoculated with HCT116 cells; design: species or system Balb/c nude mice; conditions: for Tumour growth inhibition rate: by tumour weight; for Tumour weight / Tumour volume at the end of the administration: compound 2 2.5 and 1 mg/kg, 5-FU 10 mg/kg; for Tumour weight: p < 0.001 vs control; for Tumour volume at the end of the administration: p < 0.01 vs control
Method in brief: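 Female Balb/c nude mice, 8 weeks old, received 0.1 ml of 1 × 10^8/mL HCT116 cells in the right armpit, six mice per group. At about 100 mm3 tumour, dosing began: i.p., 5 ml/kg, once every two days, vehicle 5% DMSO in soybean oil, with a vehicle group and a 5-FU group. Body weight and tumour diameters were taken every 3 d, with volume = A×B²/2. Inhibition = (1 − mean treated/control tumour weight) × 100%.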

TNF-α = assay: ELISA detection of TNF-α in tumour mice; type: in vivo, nude mice; conditions: serum, compound 2 1 and 2.5 mg/kg, 5-FU 10 mg/kg, vs control
Method in brief: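 HCT116 xenografts (1×10^8 cells/mL, 0.1 ml, right armpit) in 8-week-old female Balb/c nude mice, six per group. Test compound given i.p. in 5% DMSO/soybean oil (5 ml/kg) from ~100 mm3 tumours for 20 days. At sacrifice, serum held 2 h, spun 1000 × g for 20 min, stored −80 °C. TNF-α measured by mouse ELISA kit, six sera per group, triplicate wells.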

tumour tissue = assay: Haematoxylin-eosin staining; type: in vivo, nude mice; conditions: compound 2 1 and 2.5 mg/kg, 5-FU 10 mg/kg; vs control group
Method in brief: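 Female Balb/c nude mice (8 weeks) bore HCT116 xenografts from 1×10^8 cells/mL, 0.1 ml in the right armpit, six per group. Dosing was i.p. in 5% DMSO/soybean oil at 5 ml/kg, starting at ~100 mm3, for 20 days, with vehicle controls. Tumours collected after sacrifice and stained with haematoxylin-eosin; nuclei blue, cytoplasm red.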

VEGF [1] = assay: Immunohistochemical detection of VEGF expression in tumour tissue; type: in vivo, nude mice; conditions: compound 2 1 and 2.5 mg/kg, 5-FU 10 mg/kg; p < 0.0001 vs control
[2] = Water solubility determination using HPLC; type: physicochemical; conditions: 37 °C, thermodynamic from solid
Method in brief: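 […] were sonicated 10 min at 37 °C. After standing 1 h, the clear upper liquid was membrane-filtered and injected on HPLC. Water solubility was calculated from peak area using the regression equation.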

AGS = assay: MTT antiproliferative assay, AGS; type: cell-based; conditions: Homo sapiens, 48 h, read-out: IC50 values, AGS, MTT, 48 h
HCT-116 = assay: MTT antiproliferative assay, HCT-116; type: cell-based; conditions: Homo sapiens, HCT-116, 48 h, read-out: IC50 values, HCT-116, MTT, 48 h
MGC-803 cells [3] = assay: Cell cycle analysis with flow cytometry; type: cell-based, human; conditions: for Cells in G1 phase: DMSO 64.36%; for Phase in which the cell cycle is blocked: MGC-803, 18 h; for Cells in S phase: DMSO 20.59%
MGC-803 cells [4] = assay: Apoptosis assay with flow cytometry; type: cell-based, human; conditions: MGC-803, 18 h, highest value reached; blank control 8.2
VEGF [5] = assay: ELISA for the expression of VEGF in MGC-803 cells; type: cell-based, human; conditions: for Effect on the expression of VEGF: MGC-803, 0.1, 0.5, 1 µM, hypoxia or not
Method in brief: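 The hypoxia arm used 100 µM CoCl2·6H2O (1% O2) and was run beside 21% O2 cultures. MGC-803 cells were exposed 24 h to test compound at 0.1, 0.5 or 1 µM, with a 0.1% DMSO blank and a positive control. Supernatants were spun at 1000 × g for 20 min at 4 °C, and VEGF was quantified by human VEGF ELISA kit.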

MMP-9 = assay: ELISA for the expression of MMP-9 in MGC-803 cells; type: cell-based, human; conditions: for MMP-9 expression: control 18.6 ng/ml; for Effect on the expression of MMP-9: MGC-803, 0.1, 0.5, 1 µM
zebrafish embryos = assay: Zebrafish embryonic acute toxicity test; type: in vivo
Method in brief: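 Normally developed embryos at 6 hpf were placed in 24-well plates, six per well, and exposed for three days to test compound at 0.1, 0.15, 0.2, 0.3 and 0.5 μM, with a 0.5% DMSO blank. Hatching (shell without membrane) and death (cardiac arrest) were scored every 24 h. Incubation rate = hatched/total embryos × 100%, and mortality = dead/total × 100%.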

zebrafish larvae = assay: Zebrafish adult fish; type: in vivo; conditions: for Concentrations causing acute toxicity in zebrafish larvae: in vivo
Method in brief: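 Normally developed larvae at 3 dpf were placed in 24-well plates, six per well, and exposed to test compound at 0.1, 0.2, 0.3, 0.4 and 0.5 μM. Mortality was recorded at 24 h and 72 h.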

SMILES: O=c1[nH]cc(F)c(=O)[nH]1 [5-FU, 5-fluorouracil, reference compound]
Tumour growth inhibition rate (HCT116 cancer cells; 10 mg/kg intraperitoneally): 37.02%
Tumour weight (HCT116 cancer cells): significantly lower than that in the control group
Tumour volume at the end of the administration (HCT116 cancer cells): significantly smaller than that of the control
TNF-α content of tumour mice (TNF-α): increased the TNF-α content significantly
Morphological changes in tumour tissue (HE) (tumour tissue): tumour tissue structure was seriously damaged and the cell necrosis was obvious
VEGF expression in tumour tissue (immunohistochemistry) (VEGF [1]): downregulated the VEGF expression significantly

SMILES: CC1=C(O)C(=O)C=C2C1=CC=C1[C@@]2(C)CC[C@@]2(C)[C@@H]3C[C@](C)(C(=O)OCCCO)CC[C@]3(C)CC[C@]12C [Compound 2, 3-Hydroxypropyl (2 R,4aS,6aS,12bR,14aS,14bR)-10-hydroxy-2,4a,6a,9,12b,14a-hexamethyl-11-oxo-1,2,3,4,4a,5,6,6a,11,12b,13,14,14a,14b-tetradecahydropicene-2-carboxylate]
solubility at 1 h [2]: 11.8 µg/mL (≈ 23.2 µM)
IC50 (AGS): 330 nM
IC50 (HCT-116): 320 to 390 nM
Cells in G2 phase (MGC-803 cells [3]; 1 µM, 18 h, MGC-803, DMSO 15.05%): 37.01%
Cells in G1 phase (MGC-803 cells [3]; 1 µM, 18 h, MGC-803): 44.77%
Phase in which the cell cycle is blocked (MGC-803 cells [3]): G2 phase
Overall apoptosis rate (early apoptosis + late apoptosis) (MGC-803 cells [4]): 13%
VEGF expression (VEGF [5]; CoCl2-induced hypoxia, 0.1 µM, control 568.1 pg/ml): 430.8 pg/mL
VEGF expression (VEGF [5]; CoCl2-induced hypoxia, 0.5 µM, control 568.1 pg/ml): 397.5 pg/mL
VEGF expression (VEGF [5]; CoCl2-induced hypoxia, 1 µM, control 568.1 pg/ml): 328.8 pg/mL
Effect on the expression of VEGF (VEGF [5]): inhibited the expression of VEGF in a concentration-dependent manner
VEGF expression (VEGF [5]; normal oxygen conditions, 0.1 µM, control 531.5 pg/ml): 514.1 pg/mL
VEGF expression (VEGF [5]; normal oxygen conditions, 0.5 µM, control 531.5 pg/ml): 398.1 pg/mL
VEGF expression (VEGF [5]; normal oxygen conditions, 1 µM, control 531.5 pg/ml): 352.1 pg/mL
MMP-9 expression (MMP-9; MGC-803, 0.5 µM): 10.04 ng/mL
MMP-9 expression (MMP-9; MGC-803, 1 µM): 9.64 ng/mL
Effect on the expression of MMP-9 (MMP-9): inhibited the expression of MMP-9 in MGC-803 cells in a concentration-dependent manner
Body weight during the treatment period (HCT116 cancer cells; 1 mg/kg): no significant changes of body weight
Body weight during the treatment period (HCT116 cancer cells; 2.5 mg/kg): downward trend
Mental state of the mice (HCT116 cancer cells; 2.5 mg/kg): depressed
Tumour weight (HCT116 cancer cells): significantly lower than that in the control group
Tumour volume at the end of the administration (HCT116 cancer cells): significantly smaller than that of the control
Tumour growth inhibition rate (HCT116 cancer cells; high-dose 2.5 mg/kg intraperitoneally): 55.82%
Tumour growth inhibition rate (HCT116 cancer cells; low-dose 1 mg/kg intraperitoneally): 50.83%
TNF-α content of tumour mice (TNF-α): decreased the TNF-α content significantly in a dose-dependent manner
Morphological changes in tumour tissue (HE) (tumour tissue): tumour tissue structure was seriously damaged and the cell necrosis was obvious
VEGF expression in tumour tissue (immunohistochemistry) (VEGF [1]): downregulated the VEGF expression significantly
Acute toxicity for zebrafish embryos (zebrafish embryos; 0.1 μM): no acute toxicity
Incubation (hatching) rate of zebrafish embryos (zebrafish embryos; 0.15 μM): 25%
Hatching of zebrafish eggs (zebrafish embryos; 0.2 μM): no eggs hatched
Death rate of zebrafish embryos (zebrafish embryos; 0.5 μM, on the first day): 100%
Mortality of zebrafish embryos (zebrafish embryos; 0.5 μM, on the fourth day): 100%
100% mortality concentration (zebrafish larvae; zebrafish larvae, exposed for 72 h): 0.1 µM
Concentrations causing acute toxicity in zebrafish larvae (zebrafish larvae): higher than 0.1 μM

IC50 (HCT-116): 320 to 390 nM
SMILES: CC1=C(O)C(=O)C=C2C1=CC=C1[C@@]2(C)CC[C@@]2(C)[C@@H]3C[C@](C)(C(=O)OCCCCO)CC[C@]3(C)CC[C@]12C [Compound 3, 4-Hydroxybutyl (2 R,4aS,6aS,12bR,14aS,14bR)-10-hydroxy-2,4a,6a,9,12b,14a-hexamethyl-11-oxo-1,2,3,4,4a,5,6,6a,11,12b,13,14,14a,14b-tetradecahydropicene-2-carboxylate]

SMILES: CC1=C(O)C(=O)C=C2C1=CC=C1[C@@]2(C)CC[C@@]2(C)[C@@H]3C[C@](C)(C(=O)O)CC[C@]3(C)CC[C@]12C [celastrol, Celastrol, reference compound]
solubility at 1 h [2]: 6.2 µg/mL (≈ 13.8 µM)
Cells in S phase (MGC-803 cells [3]; 0.1 µM, 18 h, MGC-803): 19.18%
Cells in S phase (MGC-803 cells [3]; 1 µM, 18 h, MGC-803): 29.41%
Cells in G1 phase (MGC-803 cells [3]; 1 µM, 18 h, MGC-803): 52.96%
Phase in which the cell cycle is blocked (MGC-803 cells [3]): S phase
Overall apoptosis rate (early apoptosis + late apoptosis) (MGC-803 cells [4]): 9.8%
Effect on the expression of VEGF (VEGF [5]): inhibited the expression of VEGF in a concentration-dependent manner
Effect on the expression of MMP-9 (MMP-9): inhibited the expression of MMP-9 in MGC-803 cells in a concentration-dependent manner
Death rate of zebrafish embryos (zebrafish embryos; 0.2 μM): 50%
Incubation (hatching) rate of zebrafish embryos (zebrafish embryos; 0.3 or 0.5 μM): zero
Incubation (hatching) rate of zebrafish embryos (zebrafish embryos; exposure concentrations of 0.1, 0.15, and 0.2 μM): more than 75%
Concentrations causing acute toxicity in zebrafish larvae (zebrafish larvae): higher than 0.1 μM
